Measurements: ChEMBL document CHEMBL1124366, “Synthesis and biological properties of N63-carboxamides of teicoplanin antibiotics. Structure-activity relationships” (J Med Chem, 1989)
≈ marks a conversion by molar mass, not a printed value.

Tests used:
Format in all cases: functional
[1] = test system: Staphylococcus aureus; assay: In vitro minimum inhibitory concentration against Staphylococcus aureus Tour
[2] = test system: Streptococcus pneumoniae; assay: In vitro minimum inhibitory concentration against Streptococcus pneumoniae UC41
[3] = test system: Staphylococcus haemolyticus; assay: In vitro minimum inhibitory concentration against Staphylococcus hemolyticus 602 cell line; conditions: strain 602
[4] = test system: Staphylococcus epidermidis; assay: In vitro minimum inhibitory concentration against Staphylococcus epidermis ATCC 12228
[5] = test system: Streptococcus pyogenes; assay: In vivo effective dose given perorally to mice infected with Streptococcus pyogenes C 203; conditions: po
Procedure, shortened: (§1)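 Mice (five per treatment group, five groups) infected intraperitoneally with about 10⁵ cells of Strep. pyogenes C 203, about 100× the LD50. ED50 (mg/kg) was calculated from the percentage of mice surviving at each dose on day 7.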

[6] = test system: Enterococcus faecalis; assay: In vitro minimum inhibitory concentration against Streptococcus faecalis ATCC 7080
[7] = test system: Streptococcus pyogenes; assay: Subcutaneously administration into mice infected with Streptococcus pyogenes C 203; conditions: sc; procedure, shortened: as §1
[8] = test system: Streptococcus pyogenes; assay: In vitro minimum inhibitory concentration against Streptococcus pyogenes C 203

Row | SMILES | MIC [1] | MIC [2] | MIC [4] | MIC [6] | MIC [8] | MIC [3] | ED50 [5] | ED50 [7]
1 | CC(=O)N[C@@H]1[C@H](O[C@@H]2c3ccc(c(Cl)c3)Oc3cc4cc(c3O[C@@H]3O[C@@H](CO)[C@@H](O)[C@H](O)[C@@H]3NC(=O)CCCCCCC(C)C)Oc3ccc(cc3Cl)C[C@H]3NC(=O)[C@H](N)c5ccc(O)c(c5)Oc5cc(O)cc(c5)[C@H](NC3=O)C(=O)N[C@H]4C(=O)N[C@H]3C(=O)N[C@@H]2C(=O)N[C@H](C(=O)N(C)CCN(C)C)c2cc(O)cc(O[C@H]4O[C@H](CO)[C@@H](O)[C@@H](O)[C@@H]4O)c2-c2cc3ccc2O)O[C@@H](CO)[C@@H](O)[C@@H]1O | 0.12 µg/mL (≈ 0.0611 µM) | 0.06 µg/mL (≈ 0.0306 µM) | 0.06 µg/mL (≈ 0.0306 µM) | 0.06 µg/mL (≈ 0.0306 µM) | 0.06 µg/mL (≈ 0.0306 µM) | 0.25 µg/mL (≈ 0.127 µM) | 90 mg/kg | 0.15 mg/kg
2 | CNCCN(C)C(=O)[C@H]1NC(=O)[C@H]2NC(=O)[C@H](NC(=O)[C@@H]3NC(=O)[C@H]4NC(=O)[C@@H](Cc5ccc(c(Cl)c5)Oc5cc3cc(c5O[C@@H]3O[C@@H](CO)[C@@H](O)[C@H](O)[C@@H]3NC(=O)CCCCCCC(C)C)Oc3ccc(cc3Cl)[C@H]2O[C@@H]2O[C@@H](CO)[C@@H](O)[C@H](O)[C@@H]2NC(C)=O)NC(=O)[C@H](N)c2ccc(O)c(c2)Oc2cc(O)cc4c2)c2ccc(O)c(c2)-c2c(O[C@H]3O[C@H](CO)[C@@H](O)[C@@H](O)[C@@H]3O)cc(O)cc21 | 0.12 µg/mL (≈ 0.0615 µM) | 0.12 µg/mL (≈ 0.0615 µM) | 0.06 µg/mL (≈ 0.0308 µM) | 0.12 µg/mL (≈ 0.0615 µM) | 0.06 µg/mL (≈ 0.0308 µM) | 1 µg/mL (≈ 0.513 µM) | 72 mg/kg | 0.1 mg/kg
3 | CCNCCCNC(=O)[C@H]1NC(=O)[C@H]2NC(=O)[C@H](NC(=O)[C@@H]3NC(=O)[C@H]4NC(=O)[C@@H](Cc5ccc(c(Cl)c5)Oc5cc3cc(c5O[C@@H]3O[C@@H](CO)[C@@H](O)[C@H](O)[C@@H]3NC(=O)CCCCCCC(C)C)Oc3ccc(cc3Cl)[C@H]2O[C@@H]2O[C@@H](CO)[C@@H](O)[C@H](O)[C@@H]2NC(C)=O)NC(=O)[C@H](N)c2ccc(O)c(c2)Oc2cc(O)cc4c2)c2ccc(O)c(c2)-c2c(O[C@H]3O[C@H](CO)[C@@H](O)[C@@H](O)[C@@H]3O)cc(O)cc21 | 0.12 µg/mL (≈ 0.0611 µM) | 0.12 µg/mL (≈ 0.0611 µM) | 0.06 µg/mL (≈ 0.0306 µM) | 0.12 µg/mL (≈ 0.0611 µM) | 0.06 µg/mL (≈ 0.0306 µM) | 0.12 µg/mL (≈ 0.0611 µM) | 112 mg/kg | 0.1 mg/kg
4 | CCN(CC)CCCNC(=O)[C@H]1NC(=O)[C@H]2NC(=O)[C@H](NC(=O)[C@@H]3NC(=O)[C@H]4NC(=O)[C@@H](Cc5ccc(c(Cl)c5)Oc5cc3cc(c5O[C@@H]3O[C@@H](CO)[C@@H](O)[C@H](O)[C@@H]3NC(=O)CCCCCCC(C)C)Oc3ccc(cc3Cl)[C@H]2O[C@@H]2O[C@@H](CO)[C@@H](O)[C@H](O)[C@@H]2NC(C)=O)NC(=O)[C@H](N)c2ccc(O)c(c2)Oc2cc(O)cc4c2)c2ccc(O)c(c2)-c2c(O[C@H]3O[C@H](CO)[C@@H](O)[C@@H](O)[C@@H]3O)cc(O)cc21 | 0.12 µg/mL (≈ 0.0602 µM) | 0.06 µg/mL (≈ 0.0301 µM) | 0.12 µg/mL (≈ 0.0602 µM) | 0.12 µg/mL (≈ 0.0602 µM) | 0.06 µg/mL (≈ 0.0301 µM) | 0.12 µg/mL (≈ 0.0602 µM) | 90 mg/kg | 0.05 mg/kg
5 | CCN1CCCC1CNC(=O)[C@H]1NC(=O)[C@H]2NC(=O)[C@H](NC(=O)[C@@H]3NC(=O)[C@H]4NC(=O)[C@@H](Cc5ccc(c(Cl)c5)Oc5cc3cc(c5O[C@@H]3O[C@@H](CO)[C@@H](O)[C@H](O)[C@@H]3NC(=O)CCCCCCC(C)C)Oc3ccc(cc3Cl)[C@H]2O[C@@H]2O[C@@H](CO)[C@@H](O)[C@H](O)[C@@H]2NC(C)=O)NC(=O)[C@H](N)c2ccc(O)c(c2)Oc2cc(O)cc4c2)c2ccc(O)c(c2)-c2c(O[C@H]3O[C@H](CO)[C@@H](O)[C@@H](O)[C@@H]3O)cc(O)cc21 (stereo partly drawn) | 0.12 µg/mL (≈ 0.0603 µM) | 0.06 µg/mL (≈ 0.0302 µM) | 0.06 µg/mL (≈ 0.0302 µM) | 0.12 µg/mL (≈ 0.0603 µM) | 0.06 µg/mL (≈ 0.0302 µM) | 0.12 µg/mL (≈ 0.0603 µM) | 140 mg/kg | 0.1 mg/kg
6 | CC(=O)N[C@@H]1[C@H](O[C@@H]2c3ccc(c(Cl)c3)Oc3cc4cc(c3O[C@@H]3O[C@@H](CO)[C@@H](O)[C@H](O)[C@@H]3NC(=O)CCCCCCC(C)C)Oc3ccc(cc3Cl)C[C@H]3NC(=O)[C@H](N)c5ccc(O)c(c5)Oc5cc(O)cc(c5)[C@H](NC3=O)C(=O)N[C@H]4C(=O)N[C@H]3C(=O)N[C@@H]2C(=O)N[C@H](C(=O)NCCN2CCOCC2)c2cc(O)cc(O[C@H]4O[C@H](CO)[C@@H](O)[C@@H](O)[C@@H]4O)c2-c2cc3ccc2O)O[C@@H](CO)[C@@H](O)[C@@H]1O | 0.12 µg/mL (≈ 0.0602 µM) | 0.12 µg/mL (≈ 0.0602 µM) | 0.12 µg/mL (≈ 0.0602 µM) | 0.12 µg/mL (≈ 0.0602 µM) | 0.06 µg/mL (≈ 0.0301 µM) | – | 300 mg/kg | 0.08 mg/kg
7 | CC(=O)N[C@@H]1[C@H](O[C@@H]2c3ccc(c(Cl)c3)Oc3cc4cc(c3O[C@@H]3O[C@@H](CO)[C@@H](O)[C@H](O)[C@@H]3NC(=O)CCCCCCC(C)C)Oc3ccc(cc3Cl)C[C@H]3NC(=O)[C@H](N)c5ccc(O)c(c5)Oc5cc(O)cc(c5)[C@H](NC3=O)C(=O)N[C@H]4C(=O)N[C@H]3C(=O)N[C@@H]2C(=O)N[C@H](C(=O)NC2CN4CCC2CC4)c2cc(O)cc(O[C@H]4O[C@H](CO)[C@@H](O)[C@@H](O)[C@@H]4O)c2-c2cc3ccc2O)O[C@@H](CO)[C@@H](O)[C@@H]1O (stereo partly drawn) | 0.12 µg/mL (≈ 0.0604 µM) | 0.06 µg/mL (≈ 0.0302 µM) | 0.12 µg/mL (≈ 0.0604 µM) | 0.12 µg/mL (≈ 0.0604 µM) | 0.06 µg/mL (≈ 0.0302 µM) | – | 173 mg/kg | 0.07 mg/kg

The next lines start with results.

Row | MIC [1] | MIC [2] | MIC [4] | MIC [6] | MIC [8] | SMILES | MIC [3] | ED50 [5] | ED50 [7]
8 | 0.12 µg/mL (≈ 0.0607 µM) | 0.12 µg/mL (≈ 0.0607 µM) | 0.06 µg/mL (≈ 0.0303 µM) | 0.12 µg/mL (≈ 0.0607 µM) | 0.06 µg/mL (≈ 0.0303 µM) | CC(=O)N[C@@H]1[C@H](O[C@@H]2c3ccc(c(Cl)c3)Oc3cc4cc(c3O[C@@H]3O[C@@H](CO)[C@@H](O)[C@H](O)[C@@H]3NC(=O)CCCCCCC(C)C)Oc3ccc(cc3Cl)C[C@H]3NC(=O)[C@H](N)c5ccc(O)c(c5)Oc5cc(O)cc(c5)[C@H](NC3=O)C(=O)N[C@H]4C(=O)N[C@H]3C(=O)N[C@@H]2C(=O)N[C@H](C(=O)NCCCCCCN)c2cc(O)cc(O[C@H]4O[C@H](CO)[C@@H](O)[C@@H](O)[C@@H]4O)c2-c2cc3ccc2O)O[C@@H](CO)[C@@H](O)[C@@H]1O | 0.12 µg/mL (≈ 0.0607 µM) | > 300 mg/kg | 0.14 mg/kg
9 | 0.12 µg/mL (≈ 0.0615 µM) | 0.12 µg/mL (≈ 0.0615 µM) | 0.06 µg/mL (≈ 0.0308 µM) | 0.12 µg/mL (≈ 0.0615 µM) | 0.06 µg/mL (≈ 0.0308 µM) | CCNCCNC(=O)[C@H]1NC(=O)[C@H]2NC(=O)[C@H](NC(=O)[C@@H]3NC(=O)[C@H]4NC(=O)[C@@H](Cc5ccc(c(Cl)c5)Oc5cc3cc(c5O[C@@H]3O[C@@H](CO)[C@@H](O)[C@H](O)[C@@H]3NC(=O)CCCCCCC(C)C)Oc3ccc(cc3Cl)[C@H]2O[C@@H]2O[C@@H](CO)[C@@H](O)[C@H](O)[C@@H]2NC(C)=O)NC(=O)[C@H](N)c2ccc(O)c(c2)Oc2cc(O)cc4c2)c2ccc(O)c(c2)-c2c(O[C@H]3O[C@H](CO)[C@@H](O)[C@@H](O)[C@@H]3O)cc(O)cc21 | 0.12 µg/mL (≈ 0.0615 µM) | 300 mg/kg | 0.18 mg/kg
10 | 0.12 µg/mL (≈ 0.0624 µM) | 0.12 µg/mL (≈ 0.0624 µM) | 0.06 µg/mL (≈ 0.0312 µM) | 0.12 µg/mL (≈ 0.0624 µM) | 0.06 µg/mL (≈ 0.0312 µM) | CC(=O)N[C@@H]1[C@H](O[C@@H]2c3ccc(c(Cl)c3)Oc3cc4cc(c3O[C@@H]3O[C@@H](CO)[C@@H](O)[C@H](O)[C@@H]3NC(=O)CCCCCCC(C)C)Oc3ccc(cc3Cl)C[C@H]3NC(=O)[C@H](N)c5ccc(O)c(c5)Oc5cc(O)cc(c5)[C@H](NC3=O)C(=O)N[C@H]4C(=O)N[C@H]3C(=O)N[C@@H]2C(=O)N[C@H](C(=O)NCCN)c2cc(O)cc(O[C@H]4O[C@H](CO)[C@@H](O)[C@@H](O)[C@@H]4O)c2-c2cc3ccc2O)O[C@@H](CO)[C@@H](O)[C@@H]1O | 0.12 µg/mL (≈ 0.0624 µM) | 139 mg/kg | 0.18 mg/kg
11 | 0.12 µg/mL (≈ 0.062 µM) | 0.12 µg/mL (≈ 0.062 µM) | 0.12 µg/mL (≈ 0.062 µM) | 0.12 µg/mL (≈ 0.062 µM) | 0.06 µg/mL (≈ 0.031 µM) | CNCCNC(=O)[C@H]1NC(=O)[C@H]2NC(=O)[C@H](NC(=O)[C@@H]3NC(=O)[C@H]4NC(=O)[C@@H](Cc5ccc(c(Cl)c5)Oc5cc3cc(c5O[C@@H]3O[C@@H](CO)[C@@H](O)[C@H](O)[C@@H]3NC(=O)CCCCCCC(C)C)Oc3ccc(cc3Cl)[C@H]2O[C@@H]2O[C@@H](CO)[C@@H](O)[C@H](O)[C@@H]2NC(C)=O)NC(=O)[C@H](N)c2ccc(O)c(c2)Oc2cc(O)cc4c2)c2ccc(O)c(c2)-c2c(O[C@H]3O[C@H](CO)[C@@H](O)[C@@H](O)[C@@H]3O)cc(O)cc21 | 0.12 µg/mL (≈ 0.062 µM) | 173 mg/kg | 0.08 mg/kg
12 | 0.12 µg/mL (≈ 0.062 µM) | 0.12 µg/mL (≈ 0.062 µM) | 0.12 µg/mL (≈ 0.062 µM) | 0.25 µg/mL (≈ 0.129 µM) | 0.12 µg/mL (≈ 0.062 µM) | CC(=O)N[C@@H]1[C@H](O[C@@H]2c3ccc(c(Cl)c3)Oc3cc4cc(c3O[C@@H]3O[C@@H](CO)[C@@H](O)[C@H](O)[C@@H]3NC(=O)CCCCCCC(C)C)Oc3ccc(cc3Cl)C[C@H]3NC(=O)[C@H](N)c5ccc(O)c(c5)Oc5cc(O)cc(c5)[C@H](NC3=O)C(=O)N[C@H]4C(=O)N[C@H]3C(=O)N[C@@H]2C(=O)N[C@H](C(=O)NCC(=O)O)c2cc(O)cc(O[C@H]4O[C@H](CO)[C@@H](O)[C@@H](O)[C@@H]4O)c2-c2cc3ccc2O)O[C@@H](CO)[C@@H](O)[C@@H]1O | – | > 300 mg/kg | 0.23 mg/kg
